Test results as given in ChEMBL document CHEMBL5346868 (Eur J Med Chem, 2023).

tested on: not listed separately; experiment: Selectivity index, ratio of CC50 for human RD cells to EC50 for antiviral activity against human Enterovirus 71; assay type: toxicity; details: read-out: Ratio CC50/EC50
How it was run: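 SI is calculated as CC50 on uninfected RD cells divided by EC50 in the 3-day EV71 BrCr CPE-reduction MTS assay.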

Compound	selectivity ratio
OC[C@H]1O[C@@H](n2cnc3c(NCc4ccc(Cl)cc4)ncnc32)[C@H](O)[C@@H]1O	> 424
CSC[C@H]1O[C@@H](n2cnc3c(NCc4cccc(C)c4)ncnc32)[C@H](O)[C@@H]1O	> 83.5
CSC[C@H]1O[C@@H](n2cnc3c(NCc4cccc(Cl)c4)ncnc32)[C@H](O)[C@@H]1O	> 37.7
COC(=O)[C@H](CCSC[C@H]1O[C@@H](n2cnc3c(NCc4cccc(Cl)c4)ncnc32)[C@H](O)[C@@H]1O)NC(=O)C(F)(F)F	> 16.9
OC[C@H]1O[C@@H](n2cnc3c(NCc4ccccc4Cl)ncnc32)[C@H](O)[C@@H]1O	241

tested on: SARS-CoV-2; experiment: Antiviral activity against SARS-CoV-2 BetaCoV/Belgium/GHB-03021/2020 infected in african green monkey Vero cells assessed as decline in virus induced cytopathogenicity measured after 4 days by argon laser scanning microscopic analysis; assay type: functional, organism-based; details: Severe acute respiratory syndrome coronavirus 2, BetaCoV/Belgium/GHB-03021/2020, Vero, 96 h

Compound	EC50
CCC(CC)COC(=O)[C@H](C)N[P@](=O)(OC[C@H]1O[C@@](C#N)(c2ccc3c(N)ncnn23)[C@H](O)[C@@H]1O)Oc1ccccc1	0.058 µM
OC[C@H]1O[C@@H](n2cnc3c(NCc4ccc(Cl)cc4)ncnc32)[C@H](O)[C@@H]1O	> 100 µM
CSC[C@H]1O[C@@H](n2cnc3c(NCc4cccc(C)c4)ncnc32)[C@H](O)[C@@H]1O	> 100 µM
CSC[C@H]1O[C@@H](n2cnc3c(NCc4cccc(Cl)c4)ncnc32)[C@H](O)[C@@H]1O	> 100 µM
COC(=O)[C@H](CCSC[C@H]1O[C@@H](n2cnc3c(NCc4cccc(Cl)c4)ncnc32)[C@H](O)[C@@H]1O)NC(=O)C(F)(F)F	> 100 µM
OC[C@H]1O[C@@H](n2cnc3c(NCc4ccccc4Cl)ncnc32)[C@H](O)[C@@H]1O	> 100 µM

tested on: not listed separately; experiment: Cytotoxicity against african green monkey Vero cells by MTS assay; assay type: toxicity, cell-based; details: chlorocebus sabaeus

Compound	CC50
CSC[C@H]1O[C@@H](n2cnc3c(NCc4cccc(C)c4)ncnc32)[C@H](O)[C@@H]1O	> 50 µM
COC(=O)[C@H](CCSC[C@H]1O[C@@H](n2cnc3c(NCc4cccc(Cl)c4)ncnc32)[C@H](O)[C@@H]1O)NC(=O)C(F)(F)F	> 100 µM

tested on: not listed separately; experiment: Cytotoxicity against human RD cells by MTS assay; assay type: toxicity, cell-based; details: not given
How it was run: (§1)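 Treated, uninfected RD or HeLa cells are run alongside the matching enterovirus CPE assays, with viability read by MTS. CC50 is the concentration giving a 50% adverse effect on host cells.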

Compound	CC50
OC[C@H]1O[C@@H](n2cnc3c(NCc4ccc(Cl)cc4)ncnc32)[C@H](O)[C@@H]1O	> 100 µM
CSC[C@H]1O[C@@H](n2cnc3c(NCc4cccc(C)c4)ncnc32)[C@H](O)[C@@H]1O	> 75 µM
CSC[C@H]1O[C@@H](n2cnc3c(NCc4cccc(Cl)c4)ncnc32)[C@H](O)[C@@H]1O	> 20 µM
COC(=O)[C@H](CCSC[C@H]1O[C@@H](n2cnc3c(NCc4cccc(Cl)c4)ncnc32)[C@H](O)[C@@H]1O)NC(=O)C(F)(F)F	> 100 µM
OC[C@H]1O[C@@H](n2cnc3c(NCc4ccccc4Cl)ncnc32)[C@H](O)[C@@H]1O	28.2 µM

tested on: not listed separately; experiment: Cytotoxicity against african green monkey Vero E6 cells by MTS assay; assay type: toxicity, cell-based, Vero C1008; details: chlorocebus sabaeus
How it was run: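 Cytotoxicity is measured on treated, uninfected Vero E6 cells in parallel with the antiviral assays, using a standard MTS assay. CC50 is the concentration causing a 50% adverse effect on host cells.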

Compound	CC50
CCC(CC)COC(=O)[C@H](C)N[P@](=O)(OC[C@H]1O[C@@](C#N)(c2ccc3c(N)ncnn23)[C@H](O)[C@@H]1O)Oc1ccccc1	> 10 µM
OC[C@H]1O[C@@H](n2cnc3c(NCc4ccc(Cl)cc4)ncnc32)[C@H](O)[C@@H]1O	> 100 µM
CSC[C@H]1O[C@@H](n2cnc3c(NCc4cccc(C)c4)ncnc32)[C@H](O)[C@@H]1O	> 100 µM
CSC[C@H]1O[C@@H](n2cnc3c(NCc4cccc(Cl)c4)ncnc32)[C@H](O)[C@@H]1O	> 100 µM
COC(=O)[C@H](CCSC[C@H]1O[C@@H](n2cnc3c(NCc4cccc(Cl)c4)ncnc32)[C@H](O)[C@@H]1O)NC(=O)C(F)(F)F	> 100 µM
OC[C@H]1O[C@@H](n2cnc3c(NCc4ccccc4Cl)ncnc32)[C@H](O)[C@@H]1O	> 100 µM

tested on: Enterovirus A71; experiment: Antiviral activity against human enterovirus 71 infected in african green monkey vero cells; assay type: functional, organism-based; details: Enterovirus A

Compound	EC50
C#C[C@@]1(O)[C@H](O)[C@@H](CO)O[C@H]1n1ccc2c(N)ncnc21	0.625 µM

tested on: rhinovirus A2; experiment: Antiviral activity against Human rhinovirus 2 infected in human HeLa cells assessed as reduction of virus induced cytopathic effect incubated for 3 days by MTS assay; assay type: functional, organism-based; details: Rhinovirus A, 72 h
How it was run: (§2)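 Same setup as the EV71 assay: confluent monolayers (Vero A for CVB3; HeLa for CVA21, EV68, HRV-A02, HRV-B14) are infected with virus and treated with a compound dilution series. Incubation is 3 days at 37 °C, 5% CO2, and residual viability is read by MTS. EC50 is the 50% effective concentration, mean of at least 2 independent experiments.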

Compound	EC50
CSC[C@H]1O[C@@H](n2cnc3c(NCc4cccc(C)c4)ncnc32)[C@H](O)[C@@H]1O	> 100 µM
COC(=O)[C@H](CCSC[C@H]1O[C@@H](n2cnc3c(NCc4cccc(Cl)c4)ncnc32)[C@H](O)[C@@H]1O)NC(=O)C(F)(F)F	> 100 µM

biological target: METTL3/METTL14 (Homo sapiens, UniProt Q86U44); experiment: Inhibition of human recombinant full length METTL3/human N-terminal FLAG-tagged METTL14 expressed in SF9 cells assessed as methyltransferase residual activity using ssRNA 5'-rUrArC rArCrU rCrGrA rUrCrU rGrGrA rCrUrA rArArG rCrUrG rCrUrC -3' as substrate incubated for 20 mins followed by H-SAM addition measured after 2 hrs by radio isotope reaction system analysis; details: not given
How it was run: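 Compound is pre-incubated for 20 min at room temperature, then 1 μM [3H-methyl]SAM is added for 2 h at room temperature. Activity is reported as % remaining, screened at 100 μM, with IC50 from curve fits.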

METTL3/METTL14, sequence (Q86U44 whole entry): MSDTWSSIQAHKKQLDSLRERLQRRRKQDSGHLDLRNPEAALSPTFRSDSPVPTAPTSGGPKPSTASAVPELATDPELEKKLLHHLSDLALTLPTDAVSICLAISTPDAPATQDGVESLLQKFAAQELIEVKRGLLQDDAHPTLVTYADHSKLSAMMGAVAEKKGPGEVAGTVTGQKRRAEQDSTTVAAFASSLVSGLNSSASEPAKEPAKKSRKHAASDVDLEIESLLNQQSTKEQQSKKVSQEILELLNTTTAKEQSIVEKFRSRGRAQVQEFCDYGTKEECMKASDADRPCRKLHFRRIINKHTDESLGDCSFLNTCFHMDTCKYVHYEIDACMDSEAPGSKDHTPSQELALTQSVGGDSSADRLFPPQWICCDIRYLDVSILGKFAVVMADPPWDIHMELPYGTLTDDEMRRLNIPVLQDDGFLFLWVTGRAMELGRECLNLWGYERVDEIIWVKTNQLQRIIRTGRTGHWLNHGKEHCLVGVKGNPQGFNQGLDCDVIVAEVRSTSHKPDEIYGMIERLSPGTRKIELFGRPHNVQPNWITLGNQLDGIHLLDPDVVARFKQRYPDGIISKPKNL
METTL3/METTL14, sequence (Q9HCE5 whole entry, further chain): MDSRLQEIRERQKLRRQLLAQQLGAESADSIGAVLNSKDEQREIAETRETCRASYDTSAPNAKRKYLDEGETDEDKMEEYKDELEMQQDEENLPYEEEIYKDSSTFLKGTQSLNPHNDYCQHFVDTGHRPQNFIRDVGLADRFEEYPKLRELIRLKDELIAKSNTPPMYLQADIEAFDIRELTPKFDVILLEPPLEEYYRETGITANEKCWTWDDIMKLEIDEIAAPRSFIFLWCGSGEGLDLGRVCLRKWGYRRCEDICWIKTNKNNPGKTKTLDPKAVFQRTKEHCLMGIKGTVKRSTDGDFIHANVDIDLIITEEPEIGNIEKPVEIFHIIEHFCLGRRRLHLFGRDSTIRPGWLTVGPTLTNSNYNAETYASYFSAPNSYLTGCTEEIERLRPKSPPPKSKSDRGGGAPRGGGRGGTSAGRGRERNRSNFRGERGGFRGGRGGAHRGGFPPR

Compound	IC50
CSC[C@H]1O[C@@H](n2cnc3c(NCc4cccc(Cl)c4)ncnc32)[C@H](O)[C@@H]1O	184 µM

tested on: Coxsackievirus A21; experiment: Antiviral activity against Coxsackievirus 21 infected in human HeLa cells assessed as reduction of virus induced cytopathic effect incubated for 3 days by MTS assay; assay type: functional, organism-based; details: Enterovirus C, 72 h
How it was run: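 HeLa cells infected with coxsackievirus A21 (~100 CCID50) and treated with a compound dilution series, as in the EV71 set-up. Incubation was 3 days at 37 °C, 5% CO2, with residual viability quantified by MTS. EC50 is the concentration giving 50% antiviral effect. Values are means of ≥2 independent experiments.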

Compound	EC50
CSC[C@H]1O[C@@H](n2cnc3c(NCc4cccc(C)c4)ncnc32)[C@H](O)[C@@H]1O	> 100 µM
COC(=O)[C@H](CCSC[C@H]1O[C@@H](n2cnc3c(NCc4cccc(Cl)c4)ncnc32)[C@H](O)[C@@H]1O)NC(=O)C(F)(F)F	54.6 µM

tested on: Enterovirus A71; experiment: Antiviral activity against human enterovirus 71 87-2008; assay type: functional, organism-based; details: Enterovirus A

Compound	EC50
CCC(CC)COC(=O)[C@H](C)N[P@](=O)(OC[C@H]1O[C@@](C#N)(c2ccc3c(N)ncnn23)[C@H](O)[C@@H]1O)Oc1ccccc1	0.991 µM

tested on: Zika virus; experiment: Antiviral activity against ZIKV MR766 infected in african green monkey Vero E6 cells assessed as decline in virus induced cytopathogenicity measured after 5 days by MTS based microscopic analysis; assay type: functional, organism-based; details: MR766, Vero C1008, 120 h
How it was run: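 Vero E6 cells (10^4/well) are seeded in MEM with 2% FCS and left to adhere overnight. Cells are then infected with ZIKV MR766 (passaged in C6/36 cells) and given 2-fold serial compound dilutions. After 5 days, CPE is scored by MTS and by microscopy of fixed, stained cells. EC50 is the 50% antiviral effect.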

Compound	EC50
OC[C@H]1O[C@@H](n2cnc3c(NCc4ccc(Cl)cc4)ncnc32)[C@H](O)[C@@H]1O	> 100 µM
CSC[C@H]1O[C@@H](n2cnc3c(NCc4cccc(C)c4)ncnc32)[C@H](O)[C@@H]1O	> 100 µM
CSC[C@H]1O[C@@H](n2cnc3c(NCc4cccc(Cl)c4)ncnc32)[C@H](O)[C@@H]1O	> 100 µM
COC(=O)[C@H](CCSC[C@H]1O[C@@H](n2cnc3c(NCc4cccc(Cl)c4)ncnc32)[C@H](O)[C@@H]1O)NC(=O)C(F)(F)F	> 100 µM
OC[C@H]1O[C@@H](n2cnc3c(NCc4ccccc4Cl)ncnc32)[C@H](O)[C@@H]1O	> 100 µM

tested on: Enterovirus A71; experiment: Antiviral activity against human enterovirus 71; assay type: functional, organism-based; details: Enterovirus A

Compound	EC50
OC[C@H]1O[C@@H](n2cnc3c(NCc4ccccc4)ncnc32)[C@H](O)[C@@H]1O [N6-BENZYLADENOSINE]	0.28 µM

tested on: Coxsackievirus B3; experiment: Antiviral activity against Coxsackievirus B3 infected in african green monkey Vero cells assessed as reduction of virus induced cytopathic effect incubated for 3 days by MTS assay; assay type: functional, organism-based; details: Enterovirus B, 72 h; how it was run: as §2

Compound	EC50
CSC[C@H]1O[C@@H](n2cnc3c(NCc4cccc(C)c4)ncnc32)[C@H](O)[C@@H]1O	> 100 µM
COC(=O)[C@H](CCSC[C@H]1O[C@@H](n2cnc3c(NCc4cccc(Cl)c4)ncnc32)[C@H](O)[C@@H]1O)NC(=O)C(F)(F)F	> 100 µM

tested on: enterovirus D68; experiment: Antiviral activity against Human enterovirus 68 infected in human HeLa cells assessed as reduction of virus induced cytopathic effect incubated for 3 days by MTS assay; assay type: functional, organism-based; details: Enterovirus D, 72 h; how it was run: as §2

Compound	EC50
CSC[C@H]1O[C@@H](n2cnc3c(NCc4cccc(C)c4)ncnc32)[C@H](O)[C@@H]1O	> 100 µM
COC(=O)[C@H](CCSC[C@H]1O[C@@H](n2cnc3c(NCc4cccc(Cl)c4)ncnc32)[C@H](O)[C@@H]1O)NC(=O)C(F)(F)F	> 100 µM

tested on: not listed separately; experiment: Cytotoxicity against human HeLa cells by MTS assay; assay type: toxicity, cell-based; details: not given; how it was run: as §1

Compound	CC50
CSC[C@H]1O[C@@H](n2cnc3c(NCc4cccc(C)c4)ncnc32)[C@H](O)[C@@H]1O	> 100 µM
COC(=O)[C@H](CCSC[C@H]1O[C@@H](n2cnc3c(NCc4cccc(Cl)c4)ncnc32)[C@H](O)[C@@H]1O)NC(=O)C(F)(F)F	> 100 µM

tested on: Enterovirus A71; experiment: Antiviral activity against human Enterovirus 71 BrCr infected in human RD cells assessed as reduction of virus induced cytopathic effect incubated for 3 days by MTS assay; assay type: functional, organism-based; details: Enterovirus A, 72 h
How it was run: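 Confluent RD cells (EMEM, 10% heat-inactivated FBS) are infected with ~100 CCID50 of EV71 BrCr and treated with a compound dilution series. After 3 days at 37 °C, 5% CO2, residual viability is measured by MTS. EC50 is the concentration giving 50% antiviral effect, from at least 2–3 independent experiments.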

Compound	EC50
OC[C@H]1O[C@@H](n2cnc3c(NCc4ccc(Cl)cc4)ncnc32)[C@H](O)[C@@H]1O	0.236 µM
CSC[C@H]1O[C@@H](n2cnc3c(NCc4cccc(C)c4)ncnc32)[C@H](O)[C@@H]1O	0.898 µM
CSC[C@H]1O[C@@H](n2cnc3c(NCc4cccc(Cl)c4)ncnc32)[C@H](O)[C@@H]1O	0.53 µM
COC(=O)[C@H](CCSC[C@H]1O[C@@H](n2cnc3c(NCc4cccc(Cl)c4)ncnc32)[C@H](O)[C@@H]1O)NC(=O)C(F)(F)F	4.5 µM
OC[C@H]1O[C@@H](n2cnc3c(NCc4ccccc4Cl)ncnc32)[C@H](O)[C@@H]1O	0.117 µM

tested on: rhinovirus B14; experiment: Antiviral activity against Human rhinovirus 14 infected in human HeLa cells assessed as reduction of virus induced cytopathic effect incubated for 3 days by MTS assay; assay type: functional, organism-based; details: Rhinovirus B, 72 h; how it was run: as §2

Compound	EC50
CSC[C@H]1O[C@@H](n2cnc3c(NCc4cccc(C)c4)ncnc32)[C@H](O)[C@@H]1O	> 100 µM
COC(=O)[C@H](CCSC[C@H]1O[C@@H](n2cnc3c(NCc4cccc(Cl)c4)ncnc32)[C@H](O)[C@@H]1O)NC(=O)C(F)(F)F	> 100 µM
